Experimental data as given in ChEMBL document CHEMBL5030506 (J Med Chem, 2021).
Active and inactive are the calls of the source. No cut-off for these calls is given here.

Tests used:
[1] = molecular target: Histone-lysine N-methyltransferase KMT5C (Homo sapiens) (UniProt Q86Y97); test: Inhibition of SUV420H2 (unknown origin) at 1 to 10 uM; conditions: dose 1-10 µM
How it was run: (§1)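 Part of a 33-methyltransferase selectivity panel covering 8 PRMTs, 21 PKMTs, 3 DNMTs and 1 RNA methyltransferase. Each compound was tested at 1 μM and at 10 μM, with n = 3.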

[2] = molecular target: Histone-lysine N-methyltransferase SUV39H2 (Homo sapiens) (UniProt Q9H5I1); test: Inhibition of SUV39H2 (unknown origin) at 1 to 10 uM; conditions: dose 1-10 µM; how it was run: as §1
[3] = molecular target: Histone-lysine N-methyltransferase KMT5B (Homo sapiens) (UniProt Q4FZB7); test: Inhibition of SUV420H1 (unknown origin) at 1 to 10 uM; conditions: dose 1-10 µM; how it was run: as §1
[4] = molecular target: Histone-lysine N-methyltransferase SUV39H1 (Homo sapiens) (UniProt O43463); test: Inhibition of SUV39H1 (unknown origin) at 1 to 10 uM; conditions: dose 1-10 µM; how it was run: as §1
[5] = molecular target: Histone-lysine N-methyltransferase SETDB1 (Homo sapiens) (UniProt Q15047); test: Inhibition of SETDB1 (unknown origin) at 1 to 10 uM; conditions: dose 1-10 µM; how it was run: as §1
[6] = molecular target: Histone-lysine N-methyltransferase EHMT2 (Homo sapiens) (UniProt Q96KQ7); test: Inhibition of G9a (unknown origin) at 1 to 10 uM; conditions: dose 1-10 µM; how it was run: as §1
[7] = molecular target: Histone-lysine N-methyltransferase EHMT1 (Homo sapiens) (UniProt Q9H9B1); test: Inhibition of GLP (unknown origin) at 1 to 10 uM; conditions: dose 1-10 µM; how it was run: as §1
[8] = molecular target: Protein arginine N-methyltransferase 8 (Homo sapiens) (UniProt Q9NR22); test: Inhibition of PRMT8 (unknown origin) at 1 to 10 uM; conditions: dose 1-10 µM; how it was run: as §1
[9] = molecular target: Protein arginine N-methyltransferase 5 (Homo sapiens) (UniProt O14744); test: Inhibition of PRMT5 (unknown origin) at 1 to 10 uM; conditions: dose 1-10 µM; how it was run: as §1
[10] = molecular target: Protein arginine N-methyltransferase 7 (Homo sapiens) (UniProt Q9NVM4); test: Inhibition of PRMT7 (unknown origin) at 1 to 10 uM; conditions: dose 1-10 µM; how it was run: as §1
[11] = molecular target: Histone-arginine methyltransferase CARM1 (Homo sapiens) (UniProt Q86X55); test: Inhibition of PRMT4 (unknown origin) at 1 to 10 uM; conditions: dose 1-10 µM; how it was run: as §1
[12] = molecular target: Protein arginine N-methyltransferase 3 (Homo sapiens) (UniProt O60678); test: Inhibition of PRMT3 (unknown origin) at 1 to 10 uM; conditions: dose 1-10 µM; how it was run: as §1
[13] = molecular target: Protein arginine N-methyltransferase 1 (Homo sapiens) (UniProt Q99873); test: Inhibition of PRMT1 (unknown origin) at 1 to 10 uM; conditions: dose 1-10 µM; how it was run: as §1
[14] = molecular target: Histone-lysine N-methyltransferase SETD7 (Homo sapiens) (UniProt Q8WTS6); test: Inhibition of SETD7 (unknown origin) at 1 to 10 uM; conditions: dose 1-10 µM; how it was run: as §1
[15] = molecular target: N-lysine methyltransferase KMT5A (Homo sapiens) (UniProt Q9NQR1); test: Inhibition of SETD8 (unknown origin) at 1 to 10 uM; conditions: dose 1-10 µM; how it was run: as §1
[16] = molecular target: Histone-lysine N-methyltransferase 2A (Homo sapiens) (UniProt Q03164); test: Inhibition of MLL1 (unknown origin) at 1 to 10 uM; conditions: dose 1-10 µM; how it was run: as §1
[17] = molecular target: Histone-lysine N-methyltransferase 2C (Homo sapiens) (UniProt Q8NEZ4); test: Inhibition of MLL3 (unknown origin) at 1 to 10 uM; conditions: dose 1-10 µM; how it was run: as §1
[18] = molecular target: Histone-lysine N-methyltransferase PRDM9 (Homo sapiens) (UniProt Q9NQV7); test: Inhibition of PRDM9 (unknown origin) at 1 to 10 uM; conditions: dose 1-10 µM; how it was run: as §1
[19] = molecular target: Histone-lysine N-methyltransferase EZH2 (Homo sapiens) (UniProt Q15910); test: Inhibition of PRC2 (unknown origin) at 1 to 10 uM; conditions: dose 1-10 µM; how it was run: as §1
[20] = molecular target: Histone-lysine N-methyltransferase SETD2 (Homo sapiens) (UniProt Q9BYW2); test: Inhibition of SETD2 (unknown origin) at 1 to 10 uM; conditions: dose 1-10 µM; how it was run: as §1
[21] = molecular target: N-lysine methyltransferase SMYD2 (Homo sapiens) (UniProt Q9NRG4); test: Inhibition of SMYD2 (unknown origin) at 1 to 10 uM; conditions: dose 1-10 µM; how it was run: as §1
[22] = molecular target: Histone-lysine N-methyltransferase SMYD3 (Homo sapiens) (UniProt Q9H7B4); test: Inhibition of SMYD3 (unknown origin) at 1 to 10 uM; conditions: dose 1-10 µM; how it was run: as §1
[23] = molecular target: RNA 5'-monophosphate methyltransferase (Homo sapiens) (UniProt Q7Z5W3); test: Inhibition of BCDIN3D (unknown origin) at 1 to 10 uM; conditions: dose 1-10 µM; how it was run: as §1
[24] = molecular target: DNA (cytosine-5)-methyltransferase 1 (Homo sapiens) (UniProt P26358); test: Inhibition of DNMT1 (unknown origin) at 1 to 10 uM; conditions: dose 1-10 µM; how it was run: as §1
[25] = molecular target: DNA (cytosine-5)-methyltransferase 3A (Homo sapiens) (UniProt Q9Y6K1); test: Inhibition of DNMT3A (unknown origin) at 1 to 10 uM; conditions: dose 1-10 µM; how it was run: as §1
[26] = molecular target: DNA (cytosine-5)-methyltransferase 3B (Homo sapiens) (UniProt Q9UBC3); test: Inhibition of DNMT3B (unknown origin) at 1 to 10 uM; conditions: dose 1-10 µM; how it was run: as §1
[27] = molecular target: Histone-lysine N-methyltransferase, H3 lysine-79 specific (Homo sapiens) (UniProt Q8TEK3); test: Inhibition of DOT1L (unknown origin) at 1 to 10 uM; conditions: dose 1-10 µM; how it was run: as §1
[28] = molecular target: Histone-lysine N-methyltransferase ASH1L (Homo sapiens) (UniProt Q9NR48); test: Inhibition of ASH1L (unknown origin) at 1 to 10 uM; conditions: dose 1-10 µM; how it was run: as §1
[29] = molecular target: Histone-lysine N-methyltransferase, H3 lysine-36 specific (Homo sapiens) (UniProt Q96L73); test: Inhibition of NSD1 (unknown origin) at 1 to 10 uM; conditions: dose 1-10 µM; how it was run: as §1
[30] = molecular target: Histone-lysine N-methyltransferase NSD2 (Homo sapiens) (UniProt O96028); test: Inhibition of NSD2 (unknown origin) at 1 to 10 uM; conditions: dose 1-10 µM; how it was run: as §1
[31] = molecular target: Histone-lysine N-methyltransferase NSD3 (Homo sapiens) (UniProt Q9BZ95); test: Inhibition of NSD3 (unknown origin) at 1 to 10 uM; conditions: dose 1-10 µM; how it was run: as §1
HEK293T [32] = test: Inhibition of FLAG-tagged PRMT6 V86K/D88A mutant (unknown origin) expressed in HEK293T assessed as reduction in H3R2me2a level measured after 20 hrs by SDS gel electrophoresis relative to control; type: cell-based; conditions: Homo sapiens
How it was run: (§2)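 HEK293T cells were grown in DMEM with 10% FBS and penicillin/streptomycin. The next day they were transfected with FLAG-PRMT6 or the V86K/D88A mutant (1 μg DNA per well). After 4 h, medium was replaced with titrated compound for 20 h. Cells were lysed in benzonase-containing buffer, SDS was added to 1%, and lysates were western blotted for H3R2me2a or H4R3me2a, total H3/H4 and FLAG, with infrared detection at 800/700 nm.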

HEK293T [33] = test: Inhibition of FLAG-tagged PRMT6 V86K/D88A mutant (unknown origin) expressed in HEK293T assessed as reduction in H4R3me2a level measured after 20 hrs by SDS gel electrophoresis relative to control; type: cell-based; conditions: Homo sapiens; how it was run: as §2
HEK-293T [34] = test: Cytotoxicity against HEK293T cells at up to 10 uM measured after 3 days by CCK8 assay; type: cell-based; conditions: human, 72 h, time 3 day
How it was run: (§3)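 Cells (1 × 10^4 per well) were seeded and, after 24 h, exposed for 3 days to serially diluted compound starting at 10 μM. CCK-8 (WST-8) reagent was then added for 4 h at 37 °C, and absorbance was read at 450 nm. Values are the average ± SD of three replicate experiments.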

PNT2 = test: Cytotoxicity against PNT2 cells at up to 10 uM measured after 3 days by CCK8 assay; type: cell-based; conditions: human, pnt2, 72 h, time 3 day; how it was run: as §3
MCF7 = test: Cytotoxicity against MCF7 cells at up to 10 uM measured after 3 days by CCK8 assay; type: cell-based; conditions: human, mcf7, 72 h, time 3 day; how it was run: as §3
[35] = molecular target: Protein arginine N-methyltransferase 9 (Homo sapiens) (UniProt Q6P2P2); test: Inhibition of PRMT9 (unknown origin) at 1 to 10 uM; conditions: dose 1-10 µM
[36] = molecular target: Protein arginine N-methyltransferase 6 (Homo sapiens, UniProt Q96LA8); test: Inhibition of PRMT6 (unknown origin)
[37] = Inhibition of PRMT6 mutant 20 (unknown origin) using biotinylated H4(1 to 24) peptide as substrate preincubated for 20 mins in presence of [3H]SAM followed by substrate addition by scintillation proximity assay; parameters: species or system Homo sapiens
[38] = Inhibition of PRMT6 mutant 19 (unknown origin) using biotinylated H4(1 to 24) peptide as substrate preincubated for 20 mins in presence of [3H]SAM followed by substrate addition by scintillation proximity assay; parameters: species or system Homo sapiens
[39] = Inhibition of PRMT6 mutant 17 (unknown origin) using biotinylated H4(1 to 24) peptide as substrate preincubated for 20 mins in presence of [3H]SAM followed by substrate addition by scintillation proximity assay; parameters: species or system Homo sapiens
HEK-293T [40] = test: Cytotoxicity against HEK293T cells at 30 uM measured after 20 hrs by Western blot analysis; conditions: human

Sequence of Histone-lysine N-methyltransferase KMT5B (Homo sapiens) (Q4FZB7 whole entry, looked up): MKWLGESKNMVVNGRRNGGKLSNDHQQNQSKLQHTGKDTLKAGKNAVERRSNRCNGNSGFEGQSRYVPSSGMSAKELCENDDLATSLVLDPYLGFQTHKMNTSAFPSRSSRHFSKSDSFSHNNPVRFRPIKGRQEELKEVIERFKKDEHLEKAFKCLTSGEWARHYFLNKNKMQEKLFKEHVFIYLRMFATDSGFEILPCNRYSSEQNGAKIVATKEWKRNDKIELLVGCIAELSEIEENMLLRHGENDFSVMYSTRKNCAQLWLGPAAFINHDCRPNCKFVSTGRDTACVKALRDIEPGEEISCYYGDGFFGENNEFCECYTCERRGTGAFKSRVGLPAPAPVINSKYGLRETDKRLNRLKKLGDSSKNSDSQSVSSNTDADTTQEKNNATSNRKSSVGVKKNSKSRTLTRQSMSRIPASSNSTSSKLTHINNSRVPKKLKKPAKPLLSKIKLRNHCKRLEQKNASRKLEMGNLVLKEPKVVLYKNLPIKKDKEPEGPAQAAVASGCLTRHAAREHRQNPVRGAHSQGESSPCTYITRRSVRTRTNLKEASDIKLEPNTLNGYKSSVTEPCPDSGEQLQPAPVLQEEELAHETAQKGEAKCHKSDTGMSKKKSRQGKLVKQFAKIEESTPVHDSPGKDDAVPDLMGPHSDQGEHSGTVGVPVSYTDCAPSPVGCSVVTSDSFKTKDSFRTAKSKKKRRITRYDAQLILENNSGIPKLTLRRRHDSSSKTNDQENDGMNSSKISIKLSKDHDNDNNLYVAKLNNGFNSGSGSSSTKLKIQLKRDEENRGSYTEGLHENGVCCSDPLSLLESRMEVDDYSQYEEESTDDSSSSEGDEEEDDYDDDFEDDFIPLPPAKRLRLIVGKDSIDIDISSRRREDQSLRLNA
Sequence of Histone-lysine N-methyltransferase SMYD3 (Homo sapiens) (Q9H7B4 whole entry): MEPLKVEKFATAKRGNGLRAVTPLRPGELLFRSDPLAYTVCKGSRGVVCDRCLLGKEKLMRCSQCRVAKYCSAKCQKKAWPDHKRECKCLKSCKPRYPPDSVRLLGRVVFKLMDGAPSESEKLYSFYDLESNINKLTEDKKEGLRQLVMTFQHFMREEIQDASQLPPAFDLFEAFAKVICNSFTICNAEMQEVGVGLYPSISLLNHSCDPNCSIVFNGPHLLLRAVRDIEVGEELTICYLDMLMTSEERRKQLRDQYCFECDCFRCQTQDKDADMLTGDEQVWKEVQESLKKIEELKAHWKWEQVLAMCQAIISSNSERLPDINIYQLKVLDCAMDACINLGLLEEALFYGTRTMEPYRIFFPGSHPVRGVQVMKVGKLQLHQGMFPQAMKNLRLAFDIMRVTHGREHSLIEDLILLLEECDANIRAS
Sequence of Histone-lysine N-methyltransferase EHMT1 (Homo sapiens) (Q9H9B1 whole entry): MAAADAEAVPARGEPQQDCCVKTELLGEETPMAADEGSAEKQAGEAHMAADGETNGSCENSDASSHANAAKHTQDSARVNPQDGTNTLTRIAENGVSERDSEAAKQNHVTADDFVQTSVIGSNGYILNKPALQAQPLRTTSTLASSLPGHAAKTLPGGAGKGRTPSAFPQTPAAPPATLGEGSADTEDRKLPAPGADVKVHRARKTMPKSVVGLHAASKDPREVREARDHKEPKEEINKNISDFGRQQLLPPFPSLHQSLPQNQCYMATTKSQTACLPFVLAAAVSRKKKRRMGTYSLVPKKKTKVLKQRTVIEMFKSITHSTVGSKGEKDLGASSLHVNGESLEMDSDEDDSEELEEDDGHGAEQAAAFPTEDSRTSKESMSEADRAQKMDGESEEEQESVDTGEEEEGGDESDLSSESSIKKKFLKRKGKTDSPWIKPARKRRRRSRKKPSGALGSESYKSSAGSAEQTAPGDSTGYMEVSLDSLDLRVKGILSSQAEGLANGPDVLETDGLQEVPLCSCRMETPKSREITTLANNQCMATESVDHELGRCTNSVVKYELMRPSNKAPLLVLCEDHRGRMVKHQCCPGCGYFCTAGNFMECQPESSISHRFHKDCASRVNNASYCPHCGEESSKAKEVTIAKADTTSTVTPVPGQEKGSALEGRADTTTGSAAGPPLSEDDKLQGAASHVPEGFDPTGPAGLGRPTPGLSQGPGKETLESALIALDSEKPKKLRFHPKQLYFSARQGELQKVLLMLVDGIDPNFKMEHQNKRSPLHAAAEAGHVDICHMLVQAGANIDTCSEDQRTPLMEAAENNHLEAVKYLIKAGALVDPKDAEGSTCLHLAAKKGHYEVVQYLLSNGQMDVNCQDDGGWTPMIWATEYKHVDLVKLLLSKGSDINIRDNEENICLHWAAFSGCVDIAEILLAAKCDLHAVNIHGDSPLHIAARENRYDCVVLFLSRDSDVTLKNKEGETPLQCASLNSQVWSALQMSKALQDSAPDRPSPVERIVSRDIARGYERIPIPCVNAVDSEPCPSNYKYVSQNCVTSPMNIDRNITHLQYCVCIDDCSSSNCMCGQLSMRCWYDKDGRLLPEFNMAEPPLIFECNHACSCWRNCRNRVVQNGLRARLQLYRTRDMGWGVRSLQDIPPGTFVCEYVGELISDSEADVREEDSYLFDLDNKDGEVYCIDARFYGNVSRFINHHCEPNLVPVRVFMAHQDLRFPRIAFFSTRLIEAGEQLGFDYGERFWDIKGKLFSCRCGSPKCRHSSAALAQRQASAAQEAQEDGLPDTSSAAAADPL
Sequence of DNA (cytosine-5)-methyltransferase 1 (Homo sapiens) (P26358 whole entry): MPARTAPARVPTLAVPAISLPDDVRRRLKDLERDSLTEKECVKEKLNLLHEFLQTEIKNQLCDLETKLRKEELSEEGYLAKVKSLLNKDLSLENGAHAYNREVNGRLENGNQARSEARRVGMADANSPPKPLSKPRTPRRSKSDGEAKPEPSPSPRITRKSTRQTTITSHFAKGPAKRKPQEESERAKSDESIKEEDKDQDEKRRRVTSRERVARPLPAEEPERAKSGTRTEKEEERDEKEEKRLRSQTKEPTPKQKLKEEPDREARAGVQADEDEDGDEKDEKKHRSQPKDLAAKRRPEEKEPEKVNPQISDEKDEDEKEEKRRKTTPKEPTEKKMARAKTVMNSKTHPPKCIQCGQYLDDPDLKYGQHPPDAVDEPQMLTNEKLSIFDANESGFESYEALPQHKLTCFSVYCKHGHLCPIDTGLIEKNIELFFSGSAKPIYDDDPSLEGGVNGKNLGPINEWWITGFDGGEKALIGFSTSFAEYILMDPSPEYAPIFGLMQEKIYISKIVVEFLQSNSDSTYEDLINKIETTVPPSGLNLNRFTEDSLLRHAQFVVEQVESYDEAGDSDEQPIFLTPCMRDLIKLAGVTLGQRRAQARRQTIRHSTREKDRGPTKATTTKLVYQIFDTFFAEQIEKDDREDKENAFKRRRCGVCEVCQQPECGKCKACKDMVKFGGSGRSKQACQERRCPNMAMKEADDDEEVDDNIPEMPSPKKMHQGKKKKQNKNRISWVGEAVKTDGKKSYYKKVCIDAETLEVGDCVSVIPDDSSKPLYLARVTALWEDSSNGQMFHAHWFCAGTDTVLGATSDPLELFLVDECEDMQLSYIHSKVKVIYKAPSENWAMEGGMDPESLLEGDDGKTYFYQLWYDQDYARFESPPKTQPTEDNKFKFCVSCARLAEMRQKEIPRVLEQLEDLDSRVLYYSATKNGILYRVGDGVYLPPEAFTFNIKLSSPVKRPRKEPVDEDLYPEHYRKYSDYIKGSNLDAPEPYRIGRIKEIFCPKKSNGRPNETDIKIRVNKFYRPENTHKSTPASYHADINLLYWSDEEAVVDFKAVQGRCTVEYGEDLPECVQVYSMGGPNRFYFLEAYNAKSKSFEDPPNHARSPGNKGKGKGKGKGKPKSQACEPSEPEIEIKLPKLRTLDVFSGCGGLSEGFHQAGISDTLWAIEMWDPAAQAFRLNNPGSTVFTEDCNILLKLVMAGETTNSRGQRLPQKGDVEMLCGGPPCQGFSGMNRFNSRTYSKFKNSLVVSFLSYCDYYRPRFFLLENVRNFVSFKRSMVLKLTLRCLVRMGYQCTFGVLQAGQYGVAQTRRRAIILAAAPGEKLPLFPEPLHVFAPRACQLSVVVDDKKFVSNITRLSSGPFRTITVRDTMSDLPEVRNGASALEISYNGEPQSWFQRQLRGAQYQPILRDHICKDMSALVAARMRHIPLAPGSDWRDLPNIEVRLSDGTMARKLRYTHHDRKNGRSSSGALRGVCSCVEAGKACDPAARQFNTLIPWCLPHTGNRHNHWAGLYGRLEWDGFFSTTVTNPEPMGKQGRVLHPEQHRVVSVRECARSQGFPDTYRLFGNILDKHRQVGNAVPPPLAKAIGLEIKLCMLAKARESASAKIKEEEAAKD
Sequence of N-lysine methyltransferase SMYD2 (Homo sapiens) (Q9NRG4 whole entry): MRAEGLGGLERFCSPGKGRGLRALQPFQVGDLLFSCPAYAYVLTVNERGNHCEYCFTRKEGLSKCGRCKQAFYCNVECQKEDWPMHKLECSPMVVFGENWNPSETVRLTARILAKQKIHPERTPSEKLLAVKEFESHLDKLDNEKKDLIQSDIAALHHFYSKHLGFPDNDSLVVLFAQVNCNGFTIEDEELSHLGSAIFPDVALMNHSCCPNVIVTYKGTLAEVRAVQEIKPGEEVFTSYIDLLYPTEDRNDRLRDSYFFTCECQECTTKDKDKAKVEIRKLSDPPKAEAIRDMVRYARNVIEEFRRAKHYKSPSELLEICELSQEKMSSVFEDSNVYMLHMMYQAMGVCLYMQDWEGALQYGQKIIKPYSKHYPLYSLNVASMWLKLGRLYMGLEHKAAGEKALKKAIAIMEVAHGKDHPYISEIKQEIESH
Sequence of RNA 5'-monophosphate methyltransferase (Homo sapiens) (Q7Z5W3 whole entry): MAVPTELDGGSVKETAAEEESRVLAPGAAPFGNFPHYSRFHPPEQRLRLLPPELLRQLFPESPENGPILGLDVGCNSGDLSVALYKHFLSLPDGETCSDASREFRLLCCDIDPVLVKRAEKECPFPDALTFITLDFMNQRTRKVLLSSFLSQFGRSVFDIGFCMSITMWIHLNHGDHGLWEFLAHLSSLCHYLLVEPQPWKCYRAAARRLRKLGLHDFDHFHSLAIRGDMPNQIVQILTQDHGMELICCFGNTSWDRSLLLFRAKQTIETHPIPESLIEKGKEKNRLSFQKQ

Structure (SMILES) | inhibition [1] | inhibition [2] | inhibition [3] | inhibition [4] | inhibition [5] | inhibition [6] | inhibition [7] | inhibition [8] | inhibition [9] | inhibition [10] | inhibition [11] | inhibition [12] | inhibition [13] | inhibition [14] | inhibition [15] | inhibition [16] | inhibition [17] | inhibition [18] | inhibition [19] | inhibition [20] | further results
Cc1cc(C)cc([C@@H]2c3cc(C)ccc3NC(=O)CN2C(=O)c2ccc(Br)s2)c1 | inactive | inactive | inactive | inactive | inactive | inactive | inactive | inactive | inactive | inactive | inactive | inactive | inactive | inactive | inactive | inactive | inactive | inactive | inactive | inactive | inhibition [21]: inactive; inhibition [22]: inactive; inhibition [23]: inactive; inhibition [24]: inactive; inhibition [25]: inactive; inhibition [26]: inactive; inhibition [27]: inactive; inhibition [28]: inactive; inhibition [29]: inactive; inhibition [30]: inactive; inhibition [31]: inactive; inhibition (HEK293T [32]): 100%; inhibition (HEK293T [33]): 100%; Activity (HEK-293T [34]): Non-Toxic; Activity (PNT2): Non-Toxic; Activity (MCF7): Non-Toxic; inhibition [35]: inactive
CNCCN1CCC(OCc2ccccc2)CC1 | – | – | – | – | – | – | – | – | – | – | – | – | – | – | – | – | – | – | – | – | IC50 [36]: 0.034 µM
Cc1ccc2c(c1)[C@@H](c1ccc(F)cc1)N(C(=O)c1ccc(Br)o1)CC(=O)N2 | – | – | – | – | – | – | – | – | – | – | – | – | – | – | – | – | – | – | – | – | IC50 [37]: 41 µM; IC50 [38]: 17 µM; IC50 [39]: 46 µM
Cc1cc(C)cc([C@H]2c3cc(C)ccc3NC(=O)CN2C(=O)c2ccc(Br)s2)c1 | inactive | inactive | inactive | inactive | inactive | inactive | inactive | inactive | inactive | inactive | inactive | inactive | inactive | inactive | inactive | inactive | inactive | inactive | inactive | inactive | inhibition [21]: inactive; inhibition [22]: inactive; inhibition [23]: inactive; inhibition [24]: inactive; inhibition [25]: inactive; inhibition [26]: inactive; inhibition [27]: inactive; inhibition [28]: inactive; inhibition [29]: inactive; inhibition [30]: inactive; inhibition [31]: inactive; Activity (PNT2): Non-Toxic; Activity (MCF7): Non-Toxic; inhibition [35]: inactive; Activity (HEK-293T [40]): Toxic
